Reference: paper PMC2913166 (Molecular pharmaceutics, 2009)
Values joined by “and” are separate entries in the source; they are usually repeats but may differ in a detail not shown here. Identical values can stand only once. “Also recorded” adds a separate entry of the source. K(Me2NCp) = not defined here; CbOH = not defined here

Assays:
[1] = Absorption and fluorescence spectroscopy, quantum yield; assay type: physicochemical; conditions: for λabs max / λem max / Quantum yield: 20% DMSO in water; for λabs max / λem max: room temperature; for Quantum yield: relative to ICG in DMSO, QY=0.12
In short: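 Test compounds dissolved in spectral-grade DMSO, diluted in 20% DMSO/water, and read at room temperature. Fluorescence was excited at 700 nm with 5 nm slits, keeping absorbance below 0.1. Molar absorptivity was averaged from three-point measurements at the absorption maximum. Quantum yield was taken relative to ICG in 100% DMSO. Probe in assay buffer was split: one half diluted with water to 1 mL, the other cleaved by caspase-3, then diluted likewise.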

[2] = target: T1, recombinant human caspase-3 (Homo sapiens, UniProt P42574); test: Caspase-3 enzyme kinetics of the NIR substrates; assay type: biochemical
T1 sequence (P42574 29-175 limits assumed): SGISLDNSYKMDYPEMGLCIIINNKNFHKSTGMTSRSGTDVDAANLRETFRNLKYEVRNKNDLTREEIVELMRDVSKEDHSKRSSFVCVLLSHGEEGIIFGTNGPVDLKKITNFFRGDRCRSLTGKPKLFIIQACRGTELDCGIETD
T1 sequence (P42574 176-277 limits assumed): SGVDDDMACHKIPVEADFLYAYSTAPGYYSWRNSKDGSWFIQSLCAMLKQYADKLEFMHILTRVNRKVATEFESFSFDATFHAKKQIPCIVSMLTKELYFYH
In short: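 Active sites were titrated with Ac-DEVD-pNA (2.5–50 μM, 25°C, absorbance […] nm). Substrate (0.5–100 μM; DMSO stock) hydrolysis was followed by NIR fluorescence (ex 785/em 805 nm) over time. Linear slope ÷ complete-hydrolysis fluorescence × [S] gave vo, fitted to Michaelis–Menten. kcat/KM was computed; ± SEM.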

caspase-3 = conditions: cited from earlier work; for Km: read-out: KM of standard substrate
[3] = dissolved in 100% DMSO; reference value used for comparison; cited from earlier work
A549 cells = assay type: cell-based, human; conditions: 5 μM paclitaxel for 2 h; read out by fluorescence of 5
In short: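 A549 cells were grown in Ham's F12K with 10% FBS and penicillin/streptomycin at 37°C, 5% CO2, seeded at 1×10^5/well in chamber slides overnight. Cells were loaded with 10 μM probe using GeneJuice in Opti-MEM for 24 h at 37°C. Paclitaxel was given for 2 h at 37°C, then three PBS washes. NIR confocal imaging (785 nm laser) read mean cytoplasmic intensity (Ex/Em 785/805–830) in 12 cells; mean ± SD, t-test.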

[4] = Fluorescence lifetime measurement; assay type: physicochemical; conditions: 20% DMSO/water, excitation 773 nm, detection 820 nm, room temperature
In short: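 TCSPC used a 773 nm pulsed LED source at 1 MHz, with detection at 90°. Counts were binned at 6.88 ps/channel until the peak reached 10,000, on a 50 ns scale. Instrument response came from Rayleigh scatter of 0.03% Ludox-40. Decays in 20% DMSO/water were fitted to two exponentials, discarding components contributing <3%.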

Molecule | λabs max [1] | λem max [1] | Quantum yield [1] | kcat of standard substrate (caspase-3) | Km (caspase-3) | also measured
AcGK(Me2NCp)-DEVD-APK(CbOH)-NH2 ({Ac-Gly-K(Me2NCp)}-DEVDAPK(CbOH)-NH2; reading uncertain; also: printed as AcGK(Me2NCp)-DEVD-APK(CbOH)-NH2) [Compound 5] | 759 nm and 790 nm | 763 nm | <0.001 |  |  | Ratio F760/F810 of emission after cleavage ([1]; 5 after enzymatic cleavage by caspase-3, diluted with water): 7.16; kcat (turnover number) ([2]; 5 (0.5 to 100 μM) with caspase 3 (290 pM), 10 mM PIPES pH 7.4, 2 mM EDTA, 0.1% CHAPS, 5 mM DTT, triplicate, λex=785 nm, λem=805 nm, ± standard error of the mean, SEM): 1.02 ± 0.06 s⁻¹; Cleavage (hydrolysis) by caspase-3, in words ([2]; assay buffer pH 7.4, recombinant human caspase-3): cleaved more readily than 4; also recorded: readily cleaved; kcat/KM (catalytic efficiency) ([2]; caspase-3, computed from kcat and KM): 68000 M⁻¹ s⁻¹; Km ([2]; read-out: KM (Michaelis-Menten constant), 5 (0.5 to 100 μM) with caspase 3 (290 pM), 10 mM PIPES pH 7.4, 2 mM EDTA, 0.1% CHAPS, 5 mM DTT, triplicate, λex=785 nm, λem=805 nm, ± standard error of the mean, SEM): 15 ± 3 µM
Ac-DEVD-AMC |  |  |  | 0.75 s⁻¹ | 9.7 µM | 
Ac-DEVD-pNA |  |  |  | 2.4 s⁻¹ | 11 µM | 
CC1(C)C(/C=C/C=C/C=C/C=C2\N(CCCCS(=O)(=O)O)c3ccc4ccccc4c3C2(C)C)=[N+](CCCCS(=O)(=O)[O-])c2ccc3ccccc3c21 [ICG, indocyanine green] |  |  |  |  |  | Fluorescence quantum yield of the standard [3]: 0.12
CC(=O)O[C@H]1C(=O)[C@@]2(C)[C@H]([C@H](OC(=O)c3ccccc3)[C@]3(O)C[C@H](OC(=O)[C@H](O)[C@@H](NC(=O)c4ccccc4)c4ccccc4)C(C)=C1C3(C)C)[C@]1(OC(C)=O)CO[C@@H]1C[C@@H]2O [paclitaxel] |  |  |  |  |  | Activation of caspase-3 in A549 cells (A549 cells): sufficient to activate caspase-3
CC1(C)C(/C=C/C=C/C=C/C=C2/N(CCC(=O)O)c3ccc4ccccc4c3C2(C)C)=[N+](CCC(=O)[O-])c2ccc3ccccc3c21 [Compound 2, cypate, reference compound] | 783 nm | 808 nm | 0.031 |  |  | Lifetime [4]: 0.25 ns
